From ChEMBL document CHEMBL1143844, “Biochemical studies on the mechanism of human immunodeficiency virus type 1 reverse transcriptase resistance to 1-(beta-D-dioxolane)thymine triphosphate” (Antimicrob Agents Chemother, 2007)

Columns and labels:
[1] = Inhibition of HIV1 reverse transcriptase 41L/67N/70R/210W/215Y mutant in presence of 5 mM ATP by heteropolymeric DNA polymerase assay; design: species or system Human immunodeficiency virus 1
Summary of the method: (§1)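 Heteropolymeric DNA polymerase assay with ATP added at 5 mM. Purified HIV-1 RT at 30–100 pM acts on a plate-bound DNA primer with a 5′-A12-(GTCA)5-3′ template. dATP, dGTP, dCTP and BrdUTP at 1.0 μM each. Incubation 180 min at 33°C. IC50 from seven inhibitor concentrations, at least two experiments in duplicate.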

[2] = Inhibition of HIV1 reverse transcriptase 41L/67N/70R/184V/210W/215Y mutant by heteropolymeric DNA polymerase assay; design: species or system Human immunodeficiency virus 1
Summary of the method: (§2)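 Purified p66/p51 HIV-1 RT, or p66 homodimer for 65R, at 30–100 pM (about 1.5–4.5 mU/well). Plate-bound 18-mer DNA primer on a 50-base 5′-A12-(GTCA)5-3′ DNA template. dATP, dGTP, dCTP and BrdUTP at 1.0 μM each, no ATP. Buffer: HEPES 50 mM pH 7.3, 10 mM MgCl2. Incubation 180 min at 33°C, NaOH dehybridization, anti-BrdU-AP tracer, A405. IC50 from seven inhibitor concentrations, at least two experiments in duplicate.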

[3] = Inhibition of HIV1 reverse transcriptase wild type HXB2(a) by heteropolymeric DNA polymerase assay; design: species or system Human immunodeficiency virus 1
Summary of the method: (§3)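 Heteropolymeric assay without ATP: plate-bound 18-mer DNA primer (~110 nM) with 50-mer 5′-A12-(GTCA)5 template (190 nM). dATP, dGTP, dCTP and BrdUTP at 1.0 μM each, in HEPES 50 mM pH 7.3, MgCl2 10 mM. RT 30–100 pM, 33°C for 180 min, then NaOH dehybridization and anti-BrdU-AP tracer read at 405 nm. IC50 from seven triphosphate concentrations; two to four runs in duplicate.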

[4] = Inhibition of HIV1 reverse transcriptase 41L/67N/70R/210W/215Y mutant in presence of 5'-A12-(GACT)5-3' by heteropolymeric DNA polymerase assay; design: species or system Human immunodeficiency virus 1
Summary of the method: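 DNA polymerase assay with 5 mM ATP and 1 μM each dATP, dGTP, dCTP and BrdUTP. The 50-base DNA template carries a 5′-A12 tail with a (GTCA)5 or (GACT)5 repeat. Incubation 180 min at 33°C, NaOH dehybridization, anti-BrdU-AP detection at 405 nm. IC50 from at least two experiments in duplicate. Fold change is relative to wild-type RT on the same template.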

[5] = Inhibition of HIV1 reverse transcriptase wild type HXB2(a) in presence of 5'-A12-(GACT)5-3' by heteropolymeric DNA polymerase assay; design: species or system Human immunodeficiency virus 1
Summary of the method: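 Heteropolymeric DNA assay with 5 mM ATP and dNTPs (BrdUTP replacing TTP) at 1.0 μM, using an alternative template repeat, 5′-A12-(GACT)5-3′. Run at 33°C for 180 min, followed by NaOH dehybridization and anti-BrdU-AP detection at 405 nm. IC50 reported in μM as the mean of at least two runs in duplicate.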

[6] = Inhibition of HIV1 reverse transcriptase wild type HXB2(a) in presence of 20 uM dNTP by heteropolymeric DNA polymerase assay; design: species or system Human immunodeficiency virus 1
Summary of the method: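 Heteropolymeric DNA assay containing 5 mM ATP on the 5′-A12-(GTCA)5 template, with each dNTP (BrdUTP in place of TTP) at 1 μM or, in the modified version, 20 μM. Mean IC50 from at least two runs in duplicate.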

[7] = Inhibition of HIV1 reverse transcriptase 41L/67N/70R/210W/215Y mutant by heteropolymeric DNA polymerase assay; design: species or system Human immunodeficiency virus 1; summary of the method: as §2
[8] = Inhibition of HIV1 reverse transcriptase 41L/67N/70R/210W/215Y mutant in presence of 1 uM dNTP by heteropolymeric DNA polymerase assay; design: species or system Human immunodeficiency virus 1
Summary of the method: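 DNA polymerase assay with 5 mM ATP and purified HIV-1 RT (HXB2 background) on a plate-bound primer with a 5′-A12-(GTCA)5-3′ template. Each dNTP (dATP, dGTP, dCTP, BrdUTP) is set at either 1 μM or 20 μM. IC50 from at least two experiments in duplicate. Fold change is relative to wild-type RT at the same dNTP level.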

[9] = Inhibition of HIV1 LAI reverse transcriptase 65R mutant by heteropolymeric DNA polymerase assay; design: species or system Human immunodeficiency virus 1; summary of the method: as §2
[10] = Inhibition of HIV1 reverse transcriptase 41L/67N/70R/210W/215Y mutant in presence of 5'-A12-(GTCA)5-3' by heteropolymeric DNA polymerase assay; design: species or system Human immunodeficiency virus 1
Summary of the method: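 DNA polymerase assay with 5 mM ATP and 1 μM each dATP, dGTP, dCTP and BrdUTP. The 50-base DNA template carries a 5′-A12 tail with a (GTCA)5 or (GACT)5 repeat. IC50 from at least two experiments in duplicate. Fold change is relative to wild-type RT on the same template.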

[11] = Inhibition of HIV1 reverse transcriptase wild type HXB2(b) by heteropolymeric DNA polymerase assay; design: species or system Human immunodeficiency virus 1; summary of the method: as §3
[12] = Inhibition of HIV1 HXB2 reverse transcriptase 41L/67N/70R/215Y/219Q mutant by heteropolymeric DNA polymerase assay
[13] = Inhibition of HIV1 reverse transcriptase 41L/69S-SG/184V/210W/215Y mutant in presence of 5 mM ATP by heteropolymeric DNA polymerase assay; design: species or system Human immunodeficiency virus 1
Summary of the method: as §1, with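 “33°C. BrdUMP incorporation read via anti-BrdU-AP at 405 nm after NaOH dehybridization.” for “33°C.”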

[14] = Inhibition of HIV1 reverse transcriptase 41L/67N/70R/215Y/219Q mutant in presence of 3.2 mM ATP by prA/odT assay; design: species or system Human immunodeficiency virus 1
Summary of the method: (§4)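 Buffer: 50 mM HEPES pH 7.3, 10 mM MgCl2, 0.5% Triton X-100, 0.1 mg/ml BSA. Incubation 180 min at 33°C. Product detected with AP-conjugated anti-BrdU at 405 nm. […] Ki from four inhibitor levels. At least two experiments in duplicate.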

[15] = Inhibition of HIV1 reverse transcriptase 41L/67N/70R/210W/215Y mutant in presence of 3.2 mM ATP by prA/odT assay; design: species or system Human immunodeficiency virus 1; summary of the method: as §4
[16] = Inhibition of HIV1 reverse transcriptase wild type HXB2(b) in presence of 3.2 mM ATP by prA/odT assay; design: species or system Human immunodeficiency virus 1
[17] = Inhibition of HIV1 reverse transcriptase 41L/69S-SG/184V/210W/215Y mutant by heteropolymeric DNA polymerase assay; design: species or system Human immunodeficiency virus 1; summary of the method: as §2

## C[C@H](Cn1cnc2c(N)ncnc21)OCP(=O)(O)OP(=O)(O)OP(=O)(O)O
[1]
  IC50: 13000 nM
[2]
  IC50: 1400 nM
[3]
  IC50: 1600 nM
[4]
  IC50: 8600 nM
[5]
  IC50: 2800 nM
[6]
  IC50: 19000 nM
[7]
  IC50: 1400 nM
[8]
  IC50: 13000 nM
[9]
  IC50: 12000 nM
[10]
  IC50: 13000 nM

## Cc1cn([C@H]2CO[C@@H](COP(=O)(O)OP(=O)(O)OP(=O)(O)O)O2)c(=O)[nH]c1=O
[1]
  IC50: 500 nM
[2]
  IC50: 160 nM
[4]
  IC50: 400 nM
[5]
  IC50: 310 nM
[6]
  IC50: 2000 nM
[11]
  IC50: 120 nM
[8]
  IC50: 500 nM
[12]
  IC50: 130 nM
[13]
  IC50: 1400 nM
[14]
  Ki: 11 nM
[15]
  Ki: 13 nM
[16]
  Ki: 1.8 nM
[17]
  IC50: 220 nM
[9]
  IC50: 460 nM
[10]
  IC50: 500 nM

## Cc1cn([C@H]2C[C@H](N=[N+]=[N-])[C@@H](COP(=O)(O)OP(=O)(O)OP(=O)(O)O)O2)c(=O)[nH]c1=O [ZIDOVUDINE TRIPHOSPHATE]
[3]
  IC50: 180 nM
[7]
  IC50: 140 nM
[11]
  IC50: 200 nM
[12]
  IC50: 190 nM
[13]
  IC50: 1200 nM
[14]
  Ki: 95 nM
[15]
  Ki: 130 nM
[16]
  Ki: 4 nM
[17]
  IC50: 210 nM
